Experimental findings from ChEMBL document CHEMBL4834420, “Projected Dose Optimization of Amino- and Hydroxypyrrolidine Purine PI3Kδ Immunomodulators” (J Med Chem, 2021) are described below.

Each structure is given as a SMILES string.

By IC50 is commonly meant the concentration at which inhibition is half-maximal. Broadly, the half-life is the time in which the quantity being followed falls by half. A low value points to fast loss.

The nature of series [1]: Trough plasma concentration Brown Norway rat at 10 mg/kg, po. It is filed as ADME, organism-based. The conditions noted are these: in vivo, read-out: Cmin.
The next series deals with T1, Cytochrome P450 2C8 (Homo sapiens, UniProt P10632).
T1 sequence (P10632 whole entry): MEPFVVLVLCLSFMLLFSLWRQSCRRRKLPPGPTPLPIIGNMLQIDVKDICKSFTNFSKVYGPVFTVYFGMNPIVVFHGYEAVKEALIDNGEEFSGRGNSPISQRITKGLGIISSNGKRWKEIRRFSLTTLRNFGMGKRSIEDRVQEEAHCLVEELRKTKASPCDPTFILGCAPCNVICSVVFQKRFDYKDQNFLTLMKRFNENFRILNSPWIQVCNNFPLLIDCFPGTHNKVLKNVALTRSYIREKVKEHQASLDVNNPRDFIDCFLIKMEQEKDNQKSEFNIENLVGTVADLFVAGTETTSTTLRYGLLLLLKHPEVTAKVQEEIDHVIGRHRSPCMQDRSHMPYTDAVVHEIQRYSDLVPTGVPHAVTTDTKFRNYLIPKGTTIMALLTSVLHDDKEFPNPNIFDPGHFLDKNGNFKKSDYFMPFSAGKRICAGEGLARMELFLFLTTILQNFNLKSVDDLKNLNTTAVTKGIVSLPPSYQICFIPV
Briefly: Inhibition of CYP2C8 (unknown origin). It is filed as ADME.

Series [2] is described as follows: Half-life in Wistar Han rat. It is filed as ADME. The conditions noted are these: in vivo.
Series [3] is described as follows: Trough plasma concentration C57BL/6 mouse at 100 mg/kg. It is filed as ADME, organism-based. The conditions noted are these: in vivo, read-out: Cmin. In outline: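 C57BL/6-Foxp3-GFP reporter mice were dosed at 30 and 100 mg/kg/day for up to 7 days, with exposure determined at 100 mg/kg. The unbound Cmax and trough values were derived from total plasma levels. Treg readout was bioluminescence imaging 10 min after 3 mg luciferin ip, reported as radiance in photons/s/cm²/steradian.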

The target of series [4] is T2, Phosphatidylinositol 4,5-bisphosphate 3-kinase catalytic subunit delta isoform (Homo sapiens, UniProt O00329).
T2 sequence (O00329 whole entry): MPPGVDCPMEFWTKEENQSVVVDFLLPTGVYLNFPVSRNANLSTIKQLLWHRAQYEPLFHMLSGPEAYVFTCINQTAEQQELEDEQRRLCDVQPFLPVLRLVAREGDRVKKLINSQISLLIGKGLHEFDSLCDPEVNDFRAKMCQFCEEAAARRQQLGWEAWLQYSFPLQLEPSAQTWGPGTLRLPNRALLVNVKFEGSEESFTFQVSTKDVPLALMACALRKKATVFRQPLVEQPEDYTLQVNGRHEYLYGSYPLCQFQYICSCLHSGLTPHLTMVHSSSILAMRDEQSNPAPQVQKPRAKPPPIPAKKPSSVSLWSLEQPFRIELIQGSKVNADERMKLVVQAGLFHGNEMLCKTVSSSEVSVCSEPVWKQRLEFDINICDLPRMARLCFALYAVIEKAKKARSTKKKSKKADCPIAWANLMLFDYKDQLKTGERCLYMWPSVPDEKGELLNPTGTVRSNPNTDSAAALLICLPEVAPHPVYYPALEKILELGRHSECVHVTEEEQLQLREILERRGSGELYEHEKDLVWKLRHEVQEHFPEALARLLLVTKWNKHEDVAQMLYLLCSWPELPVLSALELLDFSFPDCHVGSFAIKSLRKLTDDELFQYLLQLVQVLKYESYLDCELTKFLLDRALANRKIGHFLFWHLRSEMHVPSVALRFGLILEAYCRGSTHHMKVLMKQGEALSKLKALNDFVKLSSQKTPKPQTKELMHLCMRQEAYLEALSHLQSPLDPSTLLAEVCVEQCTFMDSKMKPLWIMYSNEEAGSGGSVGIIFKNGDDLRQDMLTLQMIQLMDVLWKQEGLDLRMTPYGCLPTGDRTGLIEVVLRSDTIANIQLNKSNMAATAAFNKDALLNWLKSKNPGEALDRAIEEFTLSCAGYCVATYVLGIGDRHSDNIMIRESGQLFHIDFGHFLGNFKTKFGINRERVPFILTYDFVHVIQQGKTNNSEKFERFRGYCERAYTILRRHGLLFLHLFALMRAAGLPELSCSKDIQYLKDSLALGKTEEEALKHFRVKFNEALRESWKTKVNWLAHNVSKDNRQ
The series is described as follows: Inhibition of PI3Kdelta in human whole blood assessed as reduction in antihuman IgE antibody-stimulated CD63 expression preincubated for 30 mins followed by antihuman IgE antibody stimulation and measured after 20 mins by FACS analysis. It is filed as tissue-based. In outline:
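Blood from healthy human volunteer donors, pre-incubated with compound (DMSO, varying concentrations) for 30 min at 37 °C. Basotest reagent B added for 30 min at 37 °C, then goat anti-human IgE (50 ng/mL in reagent A before addition) for 20 min at 37 °C. Stopped on ice, stained for CD63/IgE/CD203c/CD45 (20 min, 4 °C), RBC-lysed, and read by flow cytometry. IgE+ basophils gated, CD63+ scored; IC50 from sigmoidal fit of % inhibition.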
(In general: A flow cytometer gives signals particle by particle.)

Series [5] can be described thus: Half life in C57BL/6 mouse. It is filed as ADME. Conditions: in vivo.

Regarding `CCn1c(-c2cnc(C)nc2)nc2c(N[C@H]3CCN(C(=O)C4CC4)C3)ncnc21`, the results for the concentration in series [1] and in series [3] were 14 nM and 110 nM, respectively. Moreover, the IC50 at Cytochrome P450 2C8 is over 50 µM; in series [4], 0.05 µM. In addition, the half-life in series [2] was 2.7 h; in series [5], 0.8 h.
